From PubChem
5HT1a antag: blocks the human serotonin 5-HT1a receptor. P08908. CHO 5-HT1a Ga15 NFAT-bla reporter, antagonist mode. inhibition, % at 10 µM. actives 0.68% (n = 62,000);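 active = inhibition above the mean of all tested compounds plus 3 SD, cut at about 43% in these data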;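 also: receptor stimulated by 5-CT agonist at 100 nM near EC80; beta-lactamase reporter measured by ratiometric fluorescence of a cleavable substrate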
Target sequence (P08908 whole entry, looked up): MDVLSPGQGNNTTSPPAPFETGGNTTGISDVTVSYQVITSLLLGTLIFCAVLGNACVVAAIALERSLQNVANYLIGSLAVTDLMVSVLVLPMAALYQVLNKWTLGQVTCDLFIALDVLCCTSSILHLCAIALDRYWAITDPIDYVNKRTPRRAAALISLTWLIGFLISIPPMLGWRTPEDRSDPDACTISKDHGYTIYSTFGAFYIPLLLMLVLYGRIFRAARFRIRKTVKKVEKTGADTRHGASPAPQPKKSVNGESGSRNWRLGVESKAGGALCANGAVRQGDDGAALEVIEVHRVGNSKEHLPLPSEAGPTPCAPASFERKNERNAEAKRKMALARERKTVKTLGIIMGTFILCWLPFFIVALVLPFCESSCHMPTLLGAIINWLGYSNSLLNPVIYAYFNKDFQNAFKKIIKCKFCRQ
HTR1A agonist: agonists of human 5-HT1a serotonin receptor | P08908 | CHO 5-HT1a Ga15 NFAT-bla reporter, FRET ratio; 0% basal, 100% maximal reference agonist | activation, % at 10 µM | actives 0.56% (n = 65,000) | AID 567;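 active = activation above the screen-wide mean activation plus 3 SD, cut at about 19% in these data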;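 also: 0% = DMSO wells and 100% = 5-CT at EC100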
5HT1E antag: 5-HT1E (human) receptor antagonism; P28566; inhibition, % at 6 µM; actives 0.99% (n = 65,000); CHO 5-HT1E Ga15 NFAT-bla reporter, FRET, antagonist; AID 571;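 active = inhibition above a set limit, the mean inhibition across every tested compound plus 3 SD, cut at about 29% in these data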;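 also: signal is the 460 over 535 nm emission ratio of beta-lactamase substrate; 0% = agonist plus DMSO wells and 100% = wells without agonist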
S1P1 ag pot: activates or potentiates agonism at human S1P1 receptor. S1P1 CRE-bla cells, forskolin, beta-lactamase FRET, potentiator mode; S1P1 agonist co-added at EC20, 2 nM; 100% = saturating reference agonist, 0% = basal. activation, % at 9.5 µM. actives 0.57% (n = 56,000);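 active = activation above a cutoff set at the mean activation of all tested compounds plus 3 SD, cut at about 54% in these data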;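 also: forskolin at 4 µM as EC80 and the EC20 agonist is SEW2871; 100% = SEW2871 at its EC100 plus forskolin at EC80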
HTR1E agonist: 5-HT1E (human) receptor agonism | AID 574 | activation, % at 6 µM | CHO 5-HT1E Ga15 NFAT-bla reporter, FRET; 0% DMSO wells, 100% control agonist wells | actives 0.69% (n = 65,000);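 active = activation above a set limit, the screen-wide mean activation plus 3 SD, cut at about 8.5% in these data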;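 also: 100% = positive control agonist at 1 µM giving full maximal response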
S1P3 agonist: activates the human S1P3 receptor. AID 373. S1P3 NFAT-BLA reporter cells, agonism, FRET ratio; relative to 1 µM S1P, basal subtracted. activation, % at 4.5 µM. actives 0.1% (n = 60,000). Q99500;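 active = activation above the screen-wide mean plus 3 SD, cut at about 4.5% in these data, passing the limit was not always enough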
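Measure – % activation relative to 1 µM S1P (100%), per plate · System – stable CHO line with human S1P3, Gα16, NFAT-BLA reporter · Timing – cells plated overnight, compound 4 h 37 °C, substrate 2 h RT · Technique – fluorescent BLA substrate, ex 405 nm, em 460/535 nm ratio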
An asterisk follows results filed as active; . = no result shown. An excerpt weighted towards active compounds, which were near 3% of everything screened.

SMILES	5HT1a antag	HTR1A agonist	5HT1E antag	S1P1 ag pot	HTR1E agonist	S1P3 agonist
CC(C(=O)N1c2ccc(F)cc2CCC1C)N1C(=O)c2ccccc2C1=O (configuration not stated)	21.7	0.8	-2.7	5.3	-1.6	-0.3
O=C(CSc1nnc(Cc2cccs2)n1Cc1ccco1)Nc1cccc(Cl)c1	40.8	2.4	3.4	12.5	-0.8	-0.4
COc1ccc(/C=C/C(O)=C2/C(=O)N(C)C3(C)CC2c2ccccc2O3)cc1 (configuration not stated)	45.9*	-1.4	19.7	-4.6	-0.5	-0.6
COc1cccc2sc(Nc3nnc(-c4cccs4)o3)nc12	45.7*	-7.5	6.8	-47.0	0.2	-0.8
Cc1ccc(-n2c(SCC(N)=O)nnc2-c2cccnc2)c(C)c1	-7.5	-3.4	0.9	3.3	-1.4	-1.7
CCC(C)(C)n1nnnc1C(c1ccccn1)N1CCOCC1 (configuration not stated)	1.9	-2.2	-2.2	-8.6	-0.7	-0.3
CN(C)c1nc2c(c(=O)[nH]c(=O)n2C)n1Cc1ccccc1Br	5.9	-0.9	-3.8	0.5	-0.8	-1.0
c1ccc(-c2nc(NC3CC3)nc(-n3ccnc3)n2)cc1	28.8	-0.1	29.3*	-10.9	1.8	-0.4
CCOCCN1CCN(c2c(C)c(C)nc3cc(-c4cc(OC)cc(OC)c4)nn23)CC1	6.8	-1.0	40.0*	.	3.5	.
CCn1c(N2CCN(CC(=O)c3ccc(OC)cc3)CC2)nc2ccccc21	-8.8	3.9	-6.1	5.2	17.8*	0.4
COc1ccccc1C(=O)NCCCN1CCCC1=O	-3.8	1.0	3.2	-3.0	-0.4	0.1
CC(=O)Nc1nc2n(n1)C(c1ccccc1)C=C(c1ccccc1)N2 (configuration not stated)	30.3	-2.4	34.2*	.	-0.8	-1.5
CCOC(=O)c1oc2ccccc2c1NC(=O)COc1cccc(OC)c1	5.0	2.0	-1.9	1.7	-0.1	0.5
COc1ccc2[nH]c3ccccc3c2c1	-0.9	-3.1	-13.6	7.5	-0.4	-0.4
CN1CCN(c2nc(-c3ccncc3)nc3ccccc23)CC1	-3.9	4.0	6.2	.	9.1*	-0.1
Cc1oc(-c2cccs2)nc1CS(=O)CC(=O)NC1CCCCCC1 (configuration not stated)	8.5	-2.3	0.4	9.6	0.5	-0.9
COc1cccc2cc(C(=O)NCC3CCCO3)c(=O)oc12 (configuration not stated)	-2.0	0.6	-1.4	.	-0.5	.
CC1=C(C(=O)OC2CCCCCC2)C(c2ccc(C)o2)C2=C(CCCC2=O)N1 (configuration not stated)	26.9	-2.3	10.4	-6.3	-0.7	-1.8
COc1ccc(-c2nc(CS(=O)CC(=O)N3CCCC3)c(C)o2)cc1 (configuration not stated)	-3.4	100.9*	9.5	-14.5	0.4	0.3
CC(C)Nc1nc(-c2ccccc2)nc(-n2ccnc2)n1	36.4	-1.8	30.3*	1.7	8.5	-1.2
O=C(Oc1ccc2[nH]cc(CCN3C(=O)c4ccccc4C3=O)c2c1)c1ccco1	-11.6	-1.2	-6.8	-19.3	38.3*	-0.7
Cc1cc(N2CCOCC2)nc(NCc2ccccc2)n1	3.6	-3.7	32.6*	58.9*	-0.1	-2.2
Cc1c(NC(=O)COc2ncnc3ccccc23)c(=O)n(-c2ccccc2)n1C	-15.8	-2.7	-5.1	-38.7	-0.6	-0.4
CCOC(=O)c1[nH]c(C)c(C(=O)OCCN2C(=O)c3ccccc3C2=O)c1C	9.7	1.7	37.4*	5.7	-1.7	-0.9
c1ccc(CN2CCN(c3ncnc4c3[nH]c3ccccc34)CC2)cc1	.	1.2	35.4*	62.9*	0.7	-5.6
SMILES	5HT1a antag	HTR1A agonist	5HT1E antag	S1P1 ag pot	HTR1E agonist	S1P3 agonist
CS(=O)(=O)N(CC(=O)NCc1ccncc1)Cc1ccc(Cl)cc1	-11.4	0.6	-9.0	.	0.8	0.6
Clc1ccc(C(c2nnnn2C2CCCC2)N2CCSCC2)cc1 (configuration not stated)	50.1*	-1.2	20.1	18.1	-0.3	-1.3
Cc1ccc(NC(=O)CSc2n[nH]c(-c3ccncc3)n2)cc1C	0.9	1.1	0.2	-4.4	-0.7	-0.9
c1ccc(Cn2nnc3c(N4CCc5ccccc5C4)ncnc32)cc1	-6.9	95.5*	4.1	-4.8	0.5	0.0
O=C(c1nc2n(n1)C(c1ccc(Cl)cc1)C=C(c1ccccc1)N2)N1CCOCC1 (configuration not stated)	28.3	-1.7	42.0*	.	-0.7	-0.2
COC(=O)CCCC(=O)N1CCOCCN(C(=O)CCCC(=O)OC)CCOCC1	-0.4	-4.9	-7.6	8.0	1.9	-1.0
c1ccc(-c2nc(-n3ccnc3)nc(-n3ccnc3)n2)cc1	-9.4	-2.1	5.8	-45.2	0.7	-0.2
CCCCC(CC)Cn1c(N)c(C#N)c2nc3ccccc3nc21 (configuration not stated)	-68.3	45.8*	-14.0	-268.6	17.1*	3.0
Cc1ccc(NC(=O)CS(=O)CC(=O)Nc2ccc3c(c2)OCO3)cc1Cl (configuration not stated)	-5.9	-3.3	12.7	-2.0	-1.0	-0.7
COc1ccc2ncn(-c3ccccc3)c2c1	23.3	-3.5	16.0	67.8*	-1.2	-1.5
Cc1cc(C(=O)CSc2nnc(-c3ccco3)o2)c(C)n1-c1ccc2c(c1)OCCO2	5.1	-2.8	4.6	62.3*	-0.4	-0.3
C=CCNc1nc(-c2ccccc2)nc(-n2ccnc2)n1	8.3	-0.3	14.2	-18.5	1.6	-0.9
COc1ccc(N2CCN(c3oc(COc4ccc(Cl)cc4Cl)nc3C#N)CC2)cc1	58.7*	-0.9	-0.8	2.5	-0.1	-0.4
Cc1ccc(N(CC2=NCCN2)c2cccc(O)c2)cc1	.	.	52.2*	-11.7	-1.8	-2.2
COc1ccc(OC)c(C2CC(=O)c3c([nH]c(C(=O)OC(C)C)c3C)C2)c1 (configuration not stated)	71.4*	0.1	87.3*	-15.0	-0.9	-1.3
C=CCSc1nc2ccccc2n1Cc1nnc(-c2cccs2)o1	8.8	4.5	4.9	12.2	18.0*	0.5
O=C(COC(=O)c1ccccc1Oc1ccccc1)NC1CCS(=O)(=O)C1 (configuration not stated)	-13.9	0.3	3.9	10.1	-0.3	0.8
CCCOc1ccccc1C1C(C(=O)OC)=CN(C(C)C)C=C1C(=O)OC	-8.3	13.4	2.7	-86.3	8.4	2.5
CCOC(=O)N1CCC(N2C(=O)c3ccccc3C2Nc2cc(C(=O)OC)cc(C(=O)OC)c2)CC1 (configuration not stated)	28.7	-0.3	6.0	-13.6	-0.4	-1.3
CC1(C)Cc2cccc(OCC(O)CNCc3ccccn3)c2O1 (configuration not stated)	20.6	-0.8	10.3	14.3	0.0	-1.5
O=C(Nc1nccs1)c1ccc(S(=O)(=O)NCC2CCCCC2)cc1	-5.3	-1.0	8.3	53.0*	-0.5	-1.0
Clc1ccc(-n2nnnc2Sc2ncnc3sccc23)cc1	69.1*	-2.4	81.6*	82.5*	-0.5	0.9
